{"data": "Results collected from several papers", "target": "Aurora kinase C (AURKC, Homo sapiens, UniProt Q9UQB9)", "Residues used in one study (Q9UQB9 1-309)": "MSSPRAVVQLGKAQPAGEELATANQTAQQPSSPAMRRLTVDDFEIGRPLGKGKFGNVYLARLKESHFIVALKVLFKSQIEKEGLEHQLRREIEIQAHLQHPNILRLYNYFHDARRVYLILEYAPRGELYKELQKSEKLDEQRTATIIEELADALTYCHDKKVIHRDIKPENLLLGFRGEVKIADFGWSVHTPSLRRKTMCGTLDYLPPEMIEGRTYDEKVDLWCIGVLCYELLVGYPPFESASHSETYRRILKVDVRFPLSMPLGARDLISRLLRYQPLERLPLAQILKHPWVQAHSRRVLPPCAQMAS", "note": "Lines come from different studies, so protocols differ."}
{"SMILES": "CO[C@@H]1[C@H](N(C)C(=O)c2ccccc2)C[C@H]2O[C@]1(C)n1c3ccccc3c3c4c(c5c6ccccc6n2c5c31)C(=O)NC4", "read-out": "enzyme activity", "mode": "inhibitor", "concentration": "1 µM", "measurement": "inhibition", "value": "99%"}
{"SMILES": "COc1ccc2[nH]c3c4[nH]c5ccc(OC)cc5c4c4c(c3c2c1)C(=O)NC4=O", "read-out": "binding", "technique": "competition with immobilised ligand", "concentration": "1 µM", "measurement": "remaining binding", "value": "17%"}
{"SMILES": "CCCCC(=O)Nc1ccc(-c2ccc3ncn(CCC)c(=O)c3c2)cn1", "read-out": "binding", "technique": "competition with immobilised ligand", "concentration": "0.5 µM", "measurement": "remaining binding", "value": "83%"}
{"SMILES": "C1=C/COCc2cc(ccc2OCCN2CCCC2)Nc2nccc(n2)-c2cccc(c2)COC/1", "read-out": "binding", "concentration": "0.1 µM", "measurement": "remaining binding", "value": "96%"}
{"SMILES": "CNS(=O)(=O)c1ccc(Nc2ncc(C(F)(F)F)c(N3CCC[C@](C)(O)C3)n2)c(C)c1", "read-out": "binding", "technique": "competition with immobilised ligand", "concentration": "1 µM", "measurement": "remaining binding", "value": "37%"}
{"SMILES": "Cc1ccc(NC(=O)c2ccnc(C(F)(F)F)c2)cc1-c1cc(OCCO)nc(N2CCOCC2)c1", "read-out": "binding", "technique": "competition with immobilised ligand", "concentration": "1 µM", "measurement": "remaining binding", "value": "83%"}
{"SMILES": "COc1ccc2oc(-c3ccc4nc(N)oc4c3)c/c(=N\\c3ccccc3NC(=O)CCN)c2c1", "read-out": "binding", "concentration": "1 µM", "measurement": "remaining binding", "value": "106%"}
{"SMILES": "C[C@]1(O)CCCN(c2nc(Nc3ccc(S(=O)(=O)N[C@H]4CC[C@H](CN5CCN(c6ccc(C7CCC(=O)NC7=O)cc6F)CC5)CC4)cc3F)ncc2C(F)(F)F)C1 (stereo partly shown)", "read-out": "binding", "technique": "competition with immobilised ligand", "concentration": "1 µM", "measurement": "remaining binding", "value": "97%"}
{"SMILES": "CC#CC(=O)N1CCC[C@H]1c1nc(-c2ccc(C(=O)Nc3ccccn3)cc2)c2c(N)nccn12", "read-out": "enzyme activity", "mode": "inhibitor", "concentration": "1 µM", "measurement": "inhibition", "value": "18%"}
{"SMILES": "CC(C)S(=O)(=O)c1ccc2nccc(Nc3ccc4sc(C5CCCC5)nc4c3)c2c1", "read-out": "enzyme activity", "mode": "inhibitor", "concentration": "1 µM", "measurement": "activity vs control", "value": "101%"}
